ChEMBL document CHEMBL3856258, “Phosphonate-based irreversible inhibitors of human γ-glutamyl transpeptidase (GGT). GGsTop is a non-toxic and highly selective inhibitor with critical electrostatic interaction with an active-site residue Lys562 for enhanced inhibitory activity” (Bioorg Med Chem, 2016)

Assays:
[1] = Cytotoxicity against CHL cells assessed as growth rate at 211 ug/ml preincubated for 6 hrs followed by 18 hrs incubation in fresh medium in presence of S9 fraction by MTT assay relative to control; type: toxicity, cell-based, Cricetulus griseus; details: chinese hamster, read-out: Activity
Salmonella typhimurium [2] = assay: Genotoxicity in Salmonella typhimurium TA100 assessed as number of revertant colonies per plate at 20.6 ug/plate after 20 mins in absence of S9 fraction by Ames test (reference value: 123); type: toxicity, organism-based; details: salmonella enterica subsp. enterica serovar typhimurium
[3] = Cytotoxicity against human CCD-1059SK cells assessed as morphological change up to 1 mM after 24 hrs by inverted microscopic analysis; type: toxicity, cell-based
Summary of the method: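 Human skin fibroblasts (CCD-1059SK), passages 10–20, grown in DMEM with 10% FBS and antibiotics at 37 °C under 5% CO2. Plated at 3 × 10^4 cells/mL on chamber slides and pre-incubated 24 h. Then exposed 24 h to 0, 5, 10, 20, 50 or 1000 µM in DMEM (from aqueous solution); water-only control. Morphology checked by inverted microscopy.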

[4] = Cytotoxicity against CHL cells assessed as growth rate at 13.5 ug/ml after 24 hrs in absence of S9 fraction by MTT assay relative to control; type: toxicity, cell-based, Cricetulus griseus; details: chinese hamster, read-out: Activity
[5] = Cytotoxicity against CHL cells assessed as chromatid gap at 3300 ug/ml after 24 hrs by Giemsa-staining-based microscopic analysis; type: toxicity, cell-based, Cricetulus griseus; details: chinese hamster
Salmonella typhimurium [6] = assay: Genotoxicity in Salmonella typhimurium TA98 assessed as number of revertant colonies per plate at 5000 ug/plate after 20 mins in presence of S9 fraction by Ames test (reference value: 26); type: toxicity, organism-based; details: salmonella enterica subsp. enterica serovar typhimurium
[7] = Cytotoxicity against CHL cells assessed as growth rate at 13.5 ug/ml preincubated for 6 hrs followed by 18 hrs incubation in fresh medium in absence of S9 fraction by MTT assay relative to control; type: toxicity, cell-based, Cricetulus griseus; details: chinese hamster, read-out: Activity
[8] = Cytotoxicity against CHL cells assessed as growth rate at 33.8 ug/ml preincubated for 6 hrs followed by 18 hrs incubation in fresh medium in absence of S9 fraction by MTT assay relative to control; type: toxicity, cell-based, Cricetulus griseus; details: chinese hamster, read-out: Activity
Rattus norvegicus = species: Rattus norvegicus; assay: Cytotoxicity against Wistar rat BSC assessed as reduction in cell viability up to 1 mM after 24 hrs by neutral red method; type: toxicity
Salmonella typhimurium [9] = assay: Genotoxicity in Salmonella typhimurium TA98 assessed as number of revertant colonies per plate at 556 ug/plate after 20 mins in presence of S9 fraction by Ames test (reference value: 26); type: toxicity, organism-based; details: salmonella enterica subsp. enterica serovar typhimurium
[10] = Cytotoxicity against CHL cells assessed as growth rate at 84.5 ug/ml after 24 hrs in absence of S9 fraction by MTT assay relative to control; type: toxicity, cell-based, Cricetulus griseus; details: chinese hamster, read-out: Activity
Escherichia coli [11] = assay: Genotoxicity in Escherichia coli WP2uvrA assessed as number of revertant colonies per plate at 61.7 ug/plate after 20 mins in absence of S9 fraction by Ames test (reference value: 24); type: toxicity; details: s9, 20 min
Salmonella typhimurium [12] = assay: Genotoxicity in Salmonella typhimurium TA1535 assessed as number of revertant colonies per plate at 556 ug/plate after 20 mins in absence of S9 fraction by Ames test (reference value: 15); type: toxicity, organism-based; details: salmonella enterica subsp. enterica serovar typhimurium
Salmonella typhimurium [13] = assay: Genotoxicity in Salmonella typhimurium TA1535 assessed as number of revertant colonies per plate at 185 ug/plate after 20 mins in absence of S9 fraction by Ames test (reference value: 15); type: toxicity, organism-based; details: salmonella enterica subsp. enterica serovar typhimurium
Escherichia coli [14] = assay: Genotoxicity in Escherichia coli WP2uvrA assessed as number of revertant colonies per plate at 556 ug/plate after 20 mins in absence of S9 fraction by Ames test (reference value: 24); type: toxicity; details: s9, 20 min
Salmonella typhimurium [15] = assay: Genotoxicity in Salmonella typhimurium TA98 assessed as number of revertant colonies per plate at 20.6 ug/plate after 20 mins in absence of S9 fraction by Ames test (reference value: 21); type: toxicity, organism-based; details: salmonella enterica subsp. enterica serovar typhimurium
Salmonella typhimurium [16] = assay: Genotoxicity in Salmonella typhimurium TA1537 assessed as number of revertant colonies per plate at 1667 ug/plate after 20 mins in presence of S9 fraction by Ames test (reference value: 15); type: toxicity, organism-based; details: salmonella enterica subsp. enterica serovar typhimurium
Salmonella typhimurium [17] = assay: Genotoxicity in Salmonella typhimurium TA1535 assessed as number of revertant colonies per plate at 20.6 ug/plate after 20 mins in absence of S9 fraction by Ames test (reference value: 15); type: toxicity, organism-based; details: salmonella enterica subsp. enterica serovar typhimurium
Salmonella typhimurium [18] = assay: Genotoxicity in Salmonella typhimurium TA1535 assessed as number of revertant colonies per plate at 61.7 ug/plate after 20 mins in absence of S9 fraction by Ames test (reference value: 15); type: toxicity, organism-based; details: salmonella enterica subsp. enterica serovar typhimurium
Escherichia coli [19] = assay: Genotoxicity in Escherichia coli WP2uvrA assessed as number of revertant colonies per plate at 185 ug/plate after 20 mins in absence of S9 fraction by Ames test (reference value: 24); type: toxicity; details: s9, 20 min
[20] = Cytotoxicity against CHL cells assessed as structural aberrations at 1650 ug/ml preincubated for 6 hrs followed by 18 hrs incubation in fresh medium in absence of S9 fraction by Giemsa-staining-based microscopic analysis; type: toxicity, cell-based, Cricetulus griseus; details: chinese hamster
Salmonella typhimurium [21] = assay: Genotoxicity in Salmonella typhimurium TA1535 assessed as number of revertant colonies per plate at 20.6 ug/plate after 20 mins in presence of S9 fraction by Ames test (reference value: 13); type: toxicity, organism-based; details: salmonella enterica subsp. enterica serovar typhimurium
Salmonella typhimurium [22] = assay: Genotoxicity in Salmonella typhimurium TA1537 assessed as number of revertant colonies per plate at 20.6 ug/plate after 20 mins in presence of S9 fraction by Ames test (reference value: 15); type: toxicity, organism-based; details: salmonella enterica subsp. enterica serovar typhimurium
Salmonella typhimurium [23] = assay: Genotoxicity in Salmonella typhimurium TA98 assessed as number of revertant colonies per plate at 185 ug/plate after 20 mins in absence of S9 fraction by Ames test (reference value: 21); type: toxicity, organism-based; details: salmonella enterica subsp. enterica serovar typhimurium
Salmonella typhimurium [24] = assay: Genotoxicity in Salmonella typhimurium TA1537 assessed as number of revertant colonies per plate at 185 ug/plate after 20 mins in absence of S9 fraction by Ames test (reference value: 9); type: toxicity, organism-based; details: salmonella enterica subsp. enterica serovar typhimurium
[25] = Cytotoxicity against CHL cells assessed as growth rate at 528 ug/ml preincubated for 6 hrs followed by 18 hrs incubation in fresh medium in presence of S9 fraction by MTT assay relative to control; type: toxicity, cell-based, Cricetulus griseus; details: chinese hamster, read-out: Activity
Escherichia coli [26] = assay: Genotoxicity in Escherichia coli WP2uvrA assessed as number of revertant colonies per plate at 556 ug/plate after 20 mins in presence of S9 fraction by Ames test (reference value: 26); type: toxicity; details: s9, 20 min
Salmonella typhimurium [27] = assay: Genotoxicity in Salmonella typhimurium TA1537 assessed as number of revertant colonies per plate at 1667 ug/plate after 20 mins in absence of S9 fraction by Ames test (reference value: 9); type: toxicity, organism-based; details: salmonella enterica subsp. enterica serovar typhimurium
[28] = Cytotoxicity against CHL cells assessed as chromatid gap at 3300 ug/ml preincubated for 6 hrs followed by 18 hrs incubation in fresh medium in presence of S9 fraction by Giemsa-staining-based microscopic analysis; type: toxicity, cell-based, Cricetulus griseus; details: chinese hamster
[29] = Cytotoxicity against CHL cells assessed as growth rate at 1320 ug/ml preincubated for 6 hrs followed by 18 hrs incubation in fresh medium in absence of S9 fraction by MTT assay relative to control; type: toxicity, cell-based, Cricetulus griseus; details: chinese hamster, read-out: Activity

COP(=O)(CCC(N)C(=O)O)Oc1cccc(CC(=O)O)c1 (stereo not given)
viability at 18 h, 211 ug/ml [1]: 98.8%
Activity (Salmonella typhimurium [2]): 120
Activity [3]: Non-Toxic
viability at 24 h, 13.5 ug/ml [4]: 103%
Activity [5]: 0%
Activity (Salmonella typhimurium [6]): 27
viability at 18 h, 13.5 ug/ml [7]: 100%
viability at 18 h, 33.8 ug/ml [8]: 103%
Activity (Rattus norvegicus): Non-Toxic
Activity (Salmonella typhimurium [9]): 28
viability at 24 h, 84.5 ug/ml [10]: 101%
Activity (Escherichia coli [11]): 26
Activity (Salmonella typhimurium [12]): 8
Activity (Salmonella typhimurium [13]): 12
Activity (Escherichia coli [14]): 25
Activity (Salmonella typhimurium [15]): 21
Activity (Salmonella typhimurium [16]): 18
Activity (Salmonella typhimurium [17]): 15
Activity (Salmonella typhimurium [18]): 8
Activity (Escherichia coli [19]): 23
Activity [20]: 0%
Activity (Salmonella typhimurium [21]): 11
Activity (Salmonella typhimurium [22]): 17
Activity (Salmonella typhimurium [23]): 24
Activity (Salmonella typhimurium [24]): 12
viability at 18 h, 528 ug/ml [25]: 95.2%
Activity (Escherichia coli [26]): 27
Activity (Salmonella typhimurium [27]): 10
Activity [28]: 0%
viability at 18 h, 1320 ug/ml [29]: 95.7%
